Source: PubChem (several laboratories)
HIF act: HIF pathway transcriptional activation; activation, % at 7.5 µM (by protocol); actives 0.32% (n = 300,000); AID 1910; U2OS HRE-luciferase reporter, luminescence; normalized: DMSO 0%, desferrioxamine 100%;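 active means mean activation of at least 10% of the iron chelator positive control signal, with at least half of replicates also reaching 10%; inconclusive means mean and replicate majority disagree about reaching 10%; inactive means mean and most replicates under 10%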
Mot1-301 SUMO: SUMOylation pathway inhibition by Mot1-301 growth rescue; S. cerevisiae Mot1-301 growth rescue, ATP luminescence, 38.5C; percent above DMSO median, 100 means doubled; growth rescue, % at 18.8 µM; actives 1% (n = 320,000);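 active means every valid replicate shows activation above 250% relative to neutral control wells; inactive means the rest, any valid replicate at or below 250%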;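 further: OY570 slx delta 5 strain wells were the positive control but not used for scaling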
GASC-1 inh: human JMJD2C demethylase inhibition; actives 0.069% (n = 330,000); inhibition, % at 2.35 µM; Q9H3R0; GST-JMJD2C(1-420) H3K9me3 demethylation, DELFIA europium;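 active means more than half of a compound's replicate wells show inhibition beyond 50%, single wells judged on their own value; inconclusive means some, but no more than half, of replicates pass 50% inhibition; inactive means no replicate passes 50% inhibition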;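 further: signal counts dimethyl H3K9 product captured on neutravidin plate; 0% = median of DMSO wells and 100% = 0.3 times that DMSO median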
Target sequence (Q9H3R0 1-420 limits assumed): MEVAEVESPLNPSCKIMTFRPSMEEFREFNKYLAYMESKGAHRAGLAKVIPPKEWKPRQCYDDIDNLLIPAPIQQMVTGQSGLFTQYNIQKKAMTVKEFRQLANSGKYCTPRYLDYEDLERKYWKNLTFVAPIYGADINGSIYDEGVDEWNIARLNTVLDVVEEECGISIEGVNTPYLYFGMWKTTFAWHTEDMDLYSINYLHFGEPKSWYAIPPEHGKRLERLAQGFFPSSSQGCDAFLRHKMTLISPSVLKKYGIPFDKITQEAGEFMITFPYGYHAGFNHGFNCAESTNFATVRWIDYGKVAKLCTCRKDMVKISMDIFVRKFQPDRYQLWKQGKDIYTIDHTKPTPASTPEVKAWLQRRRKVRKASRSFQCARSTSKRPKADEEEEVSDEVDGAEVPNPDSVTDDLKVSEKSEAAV
T cell modulator: T cell immune modulators affecting CD8 T cell-vesicle binding | 2C CD8+ T cell-vesicle binding, flow cytometry; stronger effect = lower value | response (vesicle binding), % at 7 µM | actives 0.068% (n = 330,000) | AID 2052;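 active means response, share of CD8 T cells binding vesicles, and their 90th percentile fluorescence all below set limits, cut at about 80% in these data, passing the limit was not always enough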;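 further: values below 100% mean blocked vesicle binding to the CD8+ T cells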
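Read-out – percent CD8+ FL2 mean versus row control · System – murine 2C transgenic CD8+ T lymphocytes · Times – 1.5 h cell–vesicle binding at 37 °C, then 20 min icy labelling · Control set – naked vesicles low, QL9 vesicles with vehicle high · Detection – cytometric PE anti-B7-1 and Alexa647 anti-CD8 signals after 1% paraformaldehyde fixation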
Starred values were filed as active, the others as inactive; i = inactive; ? = inconclusive; · = not tested or not shown; + = active, no number; ! = not confirmed by another sample. This is a sample that favours compounds with a hit; in the whole collection about 1.4% have one here.

SMILES	HIF act	Mot1-301 SUMO	GASC-1 inh	T cell modulator
CCOC(=O)c1c(C)[nH]c(C(=O)N/N=C\c2ccccc2O)c1C	57*	-3	10	377
CC1CCC(NC(=O)COC(=O)CCC(=O)c2ccc(Cl)s2)CC1 (centres undefined)	0	·	-2	319
Cc1cccc(N2CCN(C(=S)NC3CCCCC3)CC2)c1C	0	+	-9	192
CCOC(=O)C1(CCOC)CCN(Cc2ccc3nonc3c2)CC1	0	327*	6	148
CCOC(=O)C1(CC2CC2)CCN(Cc2cnc(-c3ccccc3C)nc2)CC1	-1	946*	-8	278
Cc1cc(C(=O)CN2CCN(CC(=O)Nc3cccc(F)c3)CC2)c(C)n1C1CC1	·	-4	1	209
COc1ccccc1C(=O)NC(=O)CSc1nncn1C(C)C	0	4	i	448
CCC(C)c1ccc2oc(-c3ccc(NC(=O)Cn4cnc5c(=O)n(C)c(=O)n(C)c54)cc3)nc2c1 (centres undefined)	10*	51	-5	370
CN(C)CCN(C(=O)/C=C/c1cccs1)c1nc2ccc(F)cc2s1	1	-16	50*	337
Cc1ccccc1-n1nnnc1SCC(=O)NNC(=O)c1ccc(NC(=O)CC#N)cc1	·	-10	0	171
COc1ccccc1N1CCN(CCCNC(=O)C2CCCN(c3ncnc4c3nc3n4CCCCC3)C2)CC1 (centres undefined)	134*	-8	-1	273
CC(C)NC(=S)Nc1c(N)[nH]c(=O)[nH]c1=O	-1	343*	?	363
Cc1ccc(S(=O)(=O)Nc2cccc(S(=O)(=O)Nc3ccccc3C(=O)O)c2)c(C)c1	·	-3	8	175
CCN(CC)CCN(C(=O)/C=C/c1cccs1)c1nc2ccc(Cl)cc2s1	0	32	12	247
CC(C)NC(=S)NC(=O)/C=C/c1ccc(F)cc1	0	11	12	342
Cc1ccccc1NC(=O)c1ccccc1O	408*	11	19	353
O=C(NNc1ccc(-c2csnn2)cc1)c1ccccc1C(F)(F)F	-1	-4	-3	490
Cc1nn(C(=O)c2cccnc2)c(C)c1Sc1ccccc1	103*	-3	3	231
O=C(CCOc1ccccc1)Nc1ccnn1C1CCN(CCc2ccccc2)CC1	0	77	-36	374
CC1CCN(Cc2nnnn2CCCC(=O)NCCc2cnn(C)c2)CC1	67*	-1	-16	345
CCCCNCCOCCOc1ccc(Cl)cc1Br	0	6	-20	213
CC(=O)N1N=C2/C(=C/c3ccccc3)CCCC2C1c1ccccc1 (centres undefined)	0	-21	-19	71*
CC(=O)c1ccc(NC(=O)COC(=O)CCC2CCCC2)cc1	·	-17	-1	689
Cc1ccc(OCC(=O)NCCNC(=O)c2ccco2)cc1	1	348*	-13	159
CC1=NNC(=O)C1C(c1ccccc1)C1C(=O)NN=C1C (centres undefined)	0	12	4	162
SMILES	HIF act	Mot1-301 SUMO	GASC-1 inh	T cell modulator
O=C(O)c1c(C(=O)N2N=C3/C(=C/c4ccccc4)CCCC3C2c2ccccc2)cccc1[N+](=O)[O-] (centres undefined)	1	-8	10	273
Cc1nn(C(=O)c2cccnc2)c(C)c1C	0	-5	-1	438
Cc1cccc(NC(=O)C2CC(=O)NC(Nc3nc4ccccc4s3)=N2)c1 (centres undefined)	99*	-8	2	199
O=C(Nc1ccccc1Cl)c1ccc(S(=O)(=O)NCC2CCCO2)cc1 (centres undefined)	0	3	1	430
COc1ccccc1-c1ocnc1C(=O)N1CCN(S(=O)(=O)c2ccc(NC(C)=O)cc2)CC1	0	-10	6	644
CCOC(=O)c1sc(N(Cc2ccccc2)C(=O)COC(=O)c2ccc(O)cc2)nc1C	10.0*	-3	-1	259
COc1ccccc1-c1nnc(-c2ccc(C)cc2)o1	3	-5	-1	194
O=C(NNc1ccc(-c2csnn2)cc1)c1cc(Cl)cc(Cl)c1	-1	283*	-10	208
COc1cc(/C=N/NC(=O)C(=O)/C=C2\NC(C)(C)Cc3ccccc32)ccc1O	0	-5	-7	94
Cc1ccc(Cl)c(OCCN2CCc3ccccc3C2)c1	0	323*	0	164
CCOC(=O)C1(CCOC)CCN(Cc2cnc(-c3cccc(C)c3)nc2)CC1	1	-2	5	599
O=C(COC(=O)c1cccc(C(=O)OCC(=O)NC2CC2)n1)NC1CC1	-1	-8	0	198
Cc1ccc(C)c(NC(=O)c2ccccc2C(=O)c2ccccc2)c1	0	715*	-19	198
O=C(Nc1ccc(F)c(Cl)c1)c1cncs1	1	8	-2	395
COc1ccccc1-c1cc(C(F)(F)F)nc(S(C)(=O)=O)n1	16*	·	-1	378
CC(C)=NOC(=O)c1c(C)noc1-c1snnc1C	60*	0	9	i
CCCCNCCOCCOc1ccc(F)cc1	0	304*	1	412
CN1CCC(OC(c2ccccc2)c2ccccc2)CC1	0	321*!	-24	540
O=C(CN1C(=O)S/C(=C/c2cccn2-c2ccc(O)cc2)C1=O)N1CCCC1	-2	5	-4	204
O=C(NCCCN1CCN(c2ccc(F)cc2)CC1)C1CCCN(c2ncnc3c2nc2n3CCCCC2)C1 (centres undefined)	-1	-12	12	252
CCOc1cc(N2CCOCC2)c(OCC)cc1NC(=O)C1CC(=O)N(c2ccc(C)cc2)C1 (centres undefined)	·	144	2	310
O=C(O)c1cccc(-n2cccc2/C=C2/SC(=O)N(CC(=O)N3CCCC3)C2=O)c1	14*	35	-5	204
O=C(CCC1CCN(C(=O)c2ccco2)CC1)NCc1ccc(F)cc1	0	-5	-4	445
Cc1nnsc1Sc1ccccc1C(=O)O	0	376*	-8	139
COc1cccc(OC)c1-c1nnc(-c2cn(C)c3ccccc23)o1	0	-2	-7	33*
SMILES	HIF act	Mot1-301 SUMO	GASC-1 inh	T cell modulator
O=C(Oc1ccc(-c2nnco2)cc1)N1CCCCC1	1	121	15	76*
C/C=C/c1ccc(OCCN2CCc3ccccc3C2)c(OC)c1	0	8	-4	359
COc1ccccc1-c1cc(C(F)(F)F)nc(N2CCCC2)n1	0	-20	-9	250
CSc1ccccc1C(=O)Nc1ccccc1C	0	-11	4	507
O=C1CN(c2ccccc2)C(=O)N1	48*	8	-2	304
COc1ccc(NC(=O)C2CC(=O)NC(Nc3cccc(C)c3)=N2)cc1 (centres undefined)	-1	102	-7	249
CC[C@@H]1CC=C[C@H]2[C@H]1C(=O)N(Cc1ccccc1)[C@H]2c1ccoc1	0	679*	-5	·
Cc1ccc(S(=O)(=O)N2CCN(c3ccccc3)CC2)cc1C(=O)NC1CCCCC1	-1	-9	1	331
O=C(Oc1ccc(Cl)cc1)N1CCCCC1	2	77	-9	167
